Data published in ChEMBL document CHEMBL4190344, “Synthesis of substituted phenanthrene-9-benzimidazole conjugates: Cytotoxicity evaluation and apoptosis inducing studies” (Eur J Med Chem, 2017).
Calls of active or inactive are those of the source. The rule behind the calls is not given here.

Legend:
[1] = system: BT-549; test: Cytotoxicity in human BT549 cells incubated for 48 hrs by MTT assay; assay type: functional, cell-based; details: BT-549, 48 h
Procedure, shortened: (§1)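 Cells (1 × 10^4/well) were seeded in medium with 10% FBS and left 24 h at 37 °C. Compound diluted in medium was then added, alongside a vehicle control, for 48 h. MTT (5 mg/mL stock) was added for 4 h, formazan dissolved in DMSO and absorbance read at 570 nm. IC50 taken as the concentration giving 50% inhibition.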

[2] = system: HCT-15; test: Cytotoxicity in human HCT15 cells incubated for 48 hrs by MTT assay; assay type: functional, cell-based; details: HCT-15, 48 h; procedure, shortened: as §1
[3] = system: HCT-116; test: Cytotoxicity in human HCT116 cells incubated for 48 hrs by MTT assay; assay type: functional, cell-based; details: HCT-116, 48 h
Procedure, shortened: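 Cells (1 × 10^4/well) were seeded in medium with 10% FBS and left 24 h at 37 °C. Compound diluted in medium was then added, alongside a vehicle control, for 48 h. MTT (5 mg/mL stock) was added for 4 h, formazan dissolved in DMSO and absorbance read at 570 nm.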

[4] = system: MDA-MB-453; test: Cytotoxicity in human MDA-MB-453 cells incubated for 48 hrs by MTT assay; assay type: functional, cell-based; details: MDA-MB-453, 48 h; procedure, shortened: as §1
[5] = system: PC-3; test: Cytotoxicity in human PC3 cells incubated for 48 hrs by MTT assay; assay type: functional, cell-based; details: PC-3, 48 h; procedure, shortened: as §1
[6] = system: DU-145; test: Cytotoxicity in human DU145 cells incubated for 48 hrs by MTT assay; assay type: functional, cell-based; details: DU-145, 48 h; procedure, shortened: as §1
[7] = system: Calf thymus DNA; test: Binding affinity to calf thymus DNA assessed as increase in relative viscosity of DNA-compound complex at 5 uM by viscometry; assay type: nucleic-acid assay; details: Bos taurus
Procedure, shortened: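 Viscosity titration of test compound (5 µM) into CT-DNA (50 µM) in 100 mM Tris-HCl pH 7.0. Rolling-ball viscometer, ball fall time read at angles of 20° to 70°, Peltier-held temperature, viscosity calculated at 25 °C.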

Compound	IC50 [1]	IC50 [2]	IC50 [3]	IC50 [4]	IC50 [5]	IC50 [6]	Activity [7]
COc1cc2cc(-c3nc4cc(Cl)ccc4n3Cc3ccccc3)c3cc(OC)c(OC)cc3c2cc1OC	> 20 µM	10.3 µM	> 20 µM	17.3 µM	11.5 µM	> 20 µM	–
COc1cc2cc(-c3nc4ccc(C(=O)O)cc4[nH]3)c3cc(OC)c(OC)cc3c2cc1OC	> 20 µM	8.34 µM	9.92 µM	10.6 µM	10.2 µM	12.7 µM	–
COc1ccc2cc(-c3nc4cc(Cl)ccc4n3Cc3ccccc3)c3cc(OC)c(OC)cc3c2c1	> 20 µM	14.1 µM	> 20 µM	7.2 µM	> 20 µM	> 20 µM	–
COc1cc2cc(-c3nc4cc(Cl)ccc4n3Cc3cc(C)cc(C)c3)c3cc(OC)c(OC)cc3c2cc1OC	> 20 µM	15.6 µM	> 20 µM	16.5 µM	12.8 µM	> 20 µM	–
COc1cc2cc(-c3nc4ccc(C)cc4[nH]3)c3cc(OC)c(OC)cc3c2cc1OC	> 20 µM	> 20 µM	> 20 µM	> 20 µM	> 20 µM	8.21 µM	–
COc1cc2cc(-c3nc4ccc(F)cc4[nH]3)c3cc(OC)c(OC)cc3c2cc1OC	10.8 µM	9.42 µM	> 20 µM	> 20 µM	14.6 µM	> 20 µM	–
COc1cc2cc(-c3nc4ccccc4[nH]3)c3cc(OC)c(OC)cc3c2cc1OC	> 20 µM	> 20 µM	> 20 µM	> 20 µM	12.8 µM	18.9 µM	–
COc1cc2cc(-c3nc4ncc(Br)cc4[nH]3)c3cc(OC)c(OC)cc3c2cc1OC	> 20 µM	> 20 µM	> 20 µM	> 20 µM	> 20 µM	10 µM	–
COc1cccc2c1C(=O)c1c(O)c3c(c(O)c1C2=O)C[C@@](O)(C(=O)CO)C[C@@H]3O[C@H]1C[C@H](N)[C@H](O)[C@H](C)O1 [DOXORUBICIN]	–	–	–	–	–	1.91 µM	Active
COc1ccc2cc(-c3nc4ncc(Br)cc4[nH]3)c3cc(OC)c(OC)cc3c2c1	7.91 µM	> 20 µM	> 20 µM	> 20 µM	11.3 µM	> 20 µM	–
COc1cc2cc(-c3nc4ccc(Cl)cc4[nH]3)c3cc(OC)c(OC)cc3c2cc1OC	> 20 µM	> 20 µM	> 20 µM	9.42 µM	18.9 µM	> 20 µM	–
COc1cc2cc(-c3nc4ccc(Br)cc4[nH]3)c3cc(OC)c(OC)cc3c2cc1OC	> 20 µM	> 20 µM	> 20 µM	15.1 µM	15.7 µM	> 20 µM	–
COc1ccc2cc(-c3nc4ccc(Cl)cc4[nH]3)c3cc(OC)c(OC)cc3c2c1	14.2 µM	> 20 µM	11.3 µM	> 20 µM	7.24 µM	> 20 µM	Active
COC(=O)Nc1nc2cc(C(=O)c3cccs3)ccc2[nH]1 [NOCODAZOLE]	–	–	1.06 µM	0.91 µM	1.84 µM	1.14 µM	–
COc1cc2cc(-c3nc4cc(C)cc(C)c4[nH]3)c3cc(OC)c(OC)cc3c2cc1OC	7.15 µM	> 20 µM	> 20 µM	> 20 µM	18.3 µM	> 20 µM	–
CC[n+]1c(-c2ccccc2)c2cc(N)ccc2c2ccc(N)cc21	–	–	–	–	–	–	Active
CN1CCN(c2ccc3[nH]c(-c4ccc5[nH]c(-c6ccc(O)cc6)nc5c4)nc3c2)CC1	–	–	–	–	–	–	inactive
COc1ccc2cc(-c3nc4ccccc4[nH]3)c3cc(OC)c(OC)cc3c2c1	11.4 µM	> 20 µM	> 20 µM	> 20 µM	> 20 µM	17.2 µM	–
COC(=O)c1ccc2nc(-c3cc4cc(OC)c(OC)cc4c4cc(OC)c(OC)cc34)[nH]c2c1	> 20 µM	> 20 µM	> 20 µM	> 20 µM	16.7 µM	17.2 µM	–
O=c1[nH]cc(F)c(=O)[nH]1 [FLUOROURACIL]	–	–	8.62 µM	–	–	2.18 µM	–
COc1ccc2nc(-c3cc4cc(OC)c(OC)cc4c4cc(OC)c(OC)cc34)[nH]c2c1	11.5 µM	10.2 µM	8.91 µM	9.98 µM	13.1 µM	> 20 µM	–
